Consider 5 molecules from ChEMBL document CHEMBL1240396, “In vitro sensitivities of Plasmodium falciparum to different antimalarial drugs in Uganda” (Antimicrob Agents Chemother, 2010).

pIC50: −log10 of the molar value.

Assay [1] concerns Plasmodium falciparum. Nature of the assay: Antimicrobial activity against chloroquine-sensitive Plasmodium falciparum D6 by ELISA. It counts as functional, organism-based. Put shortly:
(§1)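 Reference laboratory lines run as controls. Drug-predosed wells held seven duplicate 2-fold dilutions (CQ 15.7–1,002 nM; MDAQ 6.25–400 nM; QN 15.4–985 nM; DHA 0.13–8.5 nM; LM 0.2–12.5 nM; PQ 1.6–100 nM). Incubated 72 h, 37°C, 5% CO2, freeze-thawed, and HRP-2 measured by ELISA at A450 against drug-free wells. IC50 by nonlinear regression.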

For assay [2], the system named is Plasmodium falciparum. Nature of the assay: Antimicrobial activity against chloroquine-resistant Plasmodium falciparum W2 by ELISA.
Assay [3] concerns Plasmodium falciparum. Nature of the assay: Antimicrobial activity against chloroquine-resistant Plasmodium falciparum K1 by ELISA. It counts as functional, organism-based. Put shortly: as §1
The test system of assay [4] is Plasmodium falciparum. Nature of the assay: Antimicrobial activity against chloroquine-sensitive Plasmodium falciparum HB3 by ELISA.
The subject of assay [5] is Plasmodium falciparum. Nature of the assay: Antimicrobial activity against Plasmodium falciparum by ELISA. It counts as functional, organism-based. In outline:
(§2)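 Fresh patient isolates, taken before therapy, washed in RPMI 1640, diluted with group O erythrocytes to 0.05% parasitemia, ~2% PCV with 0.5% Albumax II. Added to dried predosed wells with seven duplicate 2-fold dilutions (CQ 15.7–1,002 nM; MDAQ 6.25–400 nM; QN 15.4–985 nM; DHA 0.13–8.5 nM; LM 0.2–12.5 nM; PQ 1.6–100 nM). Incubated 72 h, 37°C, 5% CO2, then freeze-thawed. HRP-2 ELISA (A450) compared against drug-free wells. IC50 from nonlinear regression.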

Assay [6] deals with Plasmodium falciparum. Nature of the assay: Antimicrobial activity against Plasmodium falciparum harboring mdr1 N86Y/D1246Y/Y184F mutant gene by ELISA. It counts as functional, organism-based. In outline: as §2

Take `C[C@H]1[C@@H](O)O[C@@H]2O[C@@]3(C)CC[C@H]4[C@H](C)CC[C@@H]1[C@@]24OO3` [ARTENIMOL]: the pIC50 was 9.10 in assay [1]; 9.39 in assay [2]; 9.31 in assay [3]; 9.15 in assay [4]; 9.26 in assay [5].

In the case of `CCNCc1cc(Nc2ccnc3cc(Cl)ccc23)ccc1O` [DESETHYL AMODIAQUINE], the negative-log IC50 (pIC50) in assay [1] is 7.51; in assay [6], 8.20; in assay [2], 6.57; in assay [3] it was 6.58; in assay [4], 7.53; in assay [5] it was 7.18.

On to `CCCCN(CCCC)CC(O)c1cc(Cl)cc2c1-c1ccc(Cl)cc1/C2=C/c1ccc(Cl)cc1` (stereo not drawn) [LUMEFANTRINE], for which the pIC50 is 8.74 in assay [1]; 9.72 in assay [6]; 9.35 in assay [2]; 9.51 in assay [3]; 8.85 in assay [4]; 9.29 in assay [5].

Consider `Clc1ccc2c(N3CCN(CCCN4CCN(c5ccnc6cc(Cl)ccc56)CC4)CC3)ccnc2c1` [PIPERAQUINE], for which the pIC50 in assay [1] is 8.20; in assay [6], 8.80; in assay [3] it was 7.90; in assay [4] it was 7.98; in assay [5] it was 8.21.

For `C=C[C@H]1CN2CC[C@H]1C[C@H]2[C@H](O)c1ccnc2ccc(OC)cc12` [QUININE], the pIC50 in assay [1] is 6.97; in assay [6], 7.81; in assay [2] it was 6.31; in assay [3], 6.56; in assay [4], 6.63; in assay [5], 7.03.
